Experiments:
[1] = Cytotoxicity against human PMP457-2 cells assessed as inhibition of cell proliferation measured after 24 hrs by crystal violet staining assay; type: functional, cell-based; conditions: PMP457-2, 24 h
Summary of the method: (§1)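 PMP-derived lines (ABX023-1, PMP457-2, PMP501-1) and mucinous colonic adenocarcinoma peritoneal metastasis line C09-1. Seeded at 30 000 cells/well in triplicate in Ham's F12 with 10% FBS, L-glutamine, insulin and sodium selenite. Grown 24 h at 37 °C, then treated for 24 h. Controls were DMSO vehicle, 5-fluorouracil and 10% EtOH dead-cell. Cells were stained with 0.2% crystal violet, solubilised in SDS/EtOH and read at OD595.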

[2] = Cytotoxicity against human ABX023-1 cells assessed as inhibition of cell proliferation measured after 24 hrs by crystal violet staining assay; type: functional, cell-based; conditions: ABX023-1, 24 h; summary of the method: as §1
[3] = Cytotoxicity against human PMP501-1 cells assessed as inhibition of cell proliferation measured after 24 hrs by crystal violet staining assay; type: functional, cell-based; conditions: PMP501-1, 24 h; summary of the method: as §1
[4] = Cytotoxicity against human C09-1 cells assessed as inhibition of cell proliferation measured after 24 hrs by crystal violet staining assay; type: functional, cell-based; conditions: C09-1, 24 h; summary of the method: as §1
[5] = Stability of the compound in 0.1% TFA/MeOH solution measured after 12 hrs by LC/MS analysis; type: physicochemical
Summary of the method: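 10 μg aliquots were incubated in 0.1% TFA in MeOH at 30 °C for 12 h, then dried under N2 and redissolved in MeOH. Analysed by UHPLC-DAD-ESI(±)MS on C18 with a water/MeCN gradient containing 0.1% formic acid. Compared against authentic standards run by the same method.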

| SMILES | IC50 [1] | IC50 [2] | IC50 [3] | IC50 [4] | Stabilty [5] |
| --- | --- | --- | --- | --- | --- |
| C[C@@H]1O[C@@H](O[C@H]2CC[C@H](O[C@H]3[C@H](O)C[C@H](c4ccc5c(c4O)C(=O)c4ccc(C[C@@](C)(O)CC(=O)O)c(O)c4C5=O)O[C@@H]3C)O[C@H]2C)C(N)=CC1=O | > 100 µM | 23 µM | 12 µM | 17 µM |  |
| CSC1=CC(=O)[C@H](C)O[C@H]1O[C@H]1CC[C@H](O[C@H]2[C@H](O)C[C@H](c3ccc4c(c3O)C(=O)c3ccc(C[C@](C)(CC(=O)O)O[C@H]5CC[C@H](O[C@H]6CC[C@H](O)[C@H](C)O6)[C@H](C)O5)c(O)c3C4=O)O[C@@H]2C)O[C@H]1C | 7.8 µM | 13 µM | 3.9 µM | 61 µM |  |
| C[C@@H]1O[C@@H](O[C@H]2[C@H](O)C[C@H](c3ccc4c(c3O)C(=O)c3ccc(C[C@@](C)(O)CC(=O)O)c(O)c3C4=O)O[C@@H]2C)CC[C@@H]1O[C@H]1CC[C@H](O)[C@H](C)O1 | 23 µM | 21 µM | > 100 µM | 32 µM |  |
| C[C@@H]1O[C@@H](O[C@H]2[C@H](O)C[C@H](c3ccc4c(c3O)C(=O)c3ccc(C[C@](C)(CC(=O)O)O[C@H]5CC[C@H](O[C@H]6CC[C@H](O)[C@H](C)O6)[C@H](C)O5)c(O)c3C4=O)O[C@@H]2C)CC[C@@H]1O[C@H]1CC[C@H](O)[C@H](C)O1 | 11 µM | 45 µM | 18 µM | 38 µM |  |
| C[C@@H]1O[C@@H](O[C@H]2[C@H](O)C[C@H](c3ccc4c(c3O)C(=O)c3c(O)cc(C[C@](C)(CC(=O)O)O[C@H]5CC[C@H](O[C@H]6CC[C@H](O)[C@H](C)O6)[C@H](C)O5)c(O)c3C4=O)O[C@@H]2C)CC[C@@H]1O[C@H]1CC[C@H](O)[C@H](C)O1 | 1.9 µM | 1.4 µM | 2.7 µM | 8.7 µM |  |
| C[C@H]1O[C@@H](c2ccc3c(c2O)C(=O)c2ccc(C[C@@](C)(O)CC(=O)O)c(O)c2C3=O)C[C@@H](O)[C@@H]1O | 6.7 µM | 49 µM | 11 µM | 42 µM | Stable |
| C[C@@H]1O[C@H]2O[C@@H]3[C@@H](C)O[C@@H](c4ccc5c(c4O)C(=O)c4ccc(C[C@@](C)(O)CC(=O)O)c(O)c4C5=O)C[C@H]3O[C@H]2C[C@@H]1O | > 100 µM | 14 µM | 23 µM | 19 µM | Stable |
| C[C@@H]1O[C@@H](O[C@H]2[C@H](O)C[C@H](c3ccc4c(c3O)C(=O)c3ccc(C[C@@](C)(O)CC(=O)O)c(O)c3C4=O)O[C@@H]2C)CC[C@@H]1O | 5.9 µM | 12 µM | 14 µM | 6.6 µM |  |
| C[C@@H]1O[C@@H](O[C@H]2[C@H](O)C[C@H](c3ccc4c(c3O)C(=O)c3c(O)cc(C[C@@](C)(O)CC(=O)O)c(O)c3C4=O)O[C@@H]2C)CC[C@@H]1O[C@H]1CC[C@H](O)[C@H](C)O1 | 5.5 µM | 4.7 µM | 2.5 µM | 10 µM |  |
| O=c1[nH]cc(F)c(=O)[nH]1 [FLUOROURACIL] | 2 µM | 3.4 µM | 3.6 µM | 4 µM |  |
